Data reported in ChEMBL document CHEMBL3124806, “Imidazopyridine-fused [1,3]-diazepinones: synthesis and antiproliferative activity” (Eur J Med Chem, 2014).

Legend:
T47D = assay: Cytotoxicity against human T47D cells assessed as cell growth at 10 uM after 48 hrs by SRB assay relative to untreated control; assay type: functional; conditions: read-out: Activity
Method in brief: (§1)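 NCI-60 single-dose screen. Compounds were added to the cultures at 10 μM and incubated for 48 h. The end point was sulforhodamine B protein staining read spectrophotometrically. Growth is reported as percent of untreated control cells.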

K562 = assay: Cytotoxicity against human K562 cells assessed as cell growth at 10 uM after 48 hrs by SRB assay relative to untreated control; assay type: functional; conditions: K562, 48 h, read-out: Activity
Method in brief: (§2)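 NCI-60 panel screen at a single concentration of 10 μM with 48 h incubation. Cell density measured by sulforhodamine B protein-binding dye and read spectrophotometrically. Growth expressed as percent of untreated control cells.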

SF-268 = assay: Cytotoxicity against human SF268 cells assessed as cell growth at 10 uM after 48 hrs by SRB assay relative to untreated control; assay type: functional; conditions: SF-268, 48 h, read-out: Activity
Method in brief: (§3)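 NCI-60 one-dose screen: each agent added at 10 µM, cultures incubated 48 h. Endpoint by sulforhodamine B protein-binding dye read spectrophotometrically; growth expressed as percent of untreated control cells.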

HCT-116 = assay: Cytotoxicity against human HCT116 cells assessed as cell growth at 10 uM after 48 hrs by SRB assay relative to untreated control; assay type: functional; conditions: HCT-116, 48 h, read-out: Activity; method in brief: as §2
SK-MEL-2 = assay: Cytotoxicity against human SK-MEL-2 cells assessed as cell growth at 10 uM after 48 hrs by SRB assay relative to untreated control; assay type: functional; conditions: SK-MEL-2, 48 h, read-out: Activity; method in brief: as §3
OVCAR-3 = assay: Cytotoxicity against human OVCAR3 cells assessed as cell growth at 10 uM after 48 hrs by SRB assay relative to untreated control; assay type: functional; conditions: OVCAR-3, 48 h, read-out: Activity; method in brief: as §3
HCC 2998 = assay: Cytotoxicity against human HCC2998 cells assessed as cell growth at 10 uM after 48 hrs by SRB assay relative to untreated control; assay type: functional; conditions: HCC 2998, 48 h, read-out: Activity; method in brief: as §2
M14 = assay: Cytotoxicity against human M14 cells assessed as cell growth at 10 uM after 48 hrs by SRB assay relative to untreated control; assay type: functional; conditions: M14, 48 h, read-out: Activity; method in brief: as §2
A498 = assay: Cytotoxicity against human A498 cells assessed as cell growth at 10 uM after 48 hrs by SRB assay relative to untreated control; assay type: functional; conditions: A498, 48 h, read-out: Activity; method in brief: as §2
KM12 = assay: Cytotoxicity against human KM12 cells assessed as cell growth at 10 uM after 48 hrs by SRB assay relative to untreated control; assay type: functional; conditions: KM12, 48 h, read-out: Activity; method in brief: as §2
NCI-H460 = assay: Cytotoxicity against human NCI-H460 cells assessed as cell growth at 10 uM after 48 hrs by SRB assay relative to untreated control; assay type: functional; conditions: NCI-H460, 48 h, read-out: Activity; method in brief: as §3
Ovis aries = species: Ovis aries; assay: Inhibition of sheep brain tubulin polymerization at 100 uM after 40 mins by DAPI staining-based fluorescence assay
Method in brief: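 Microtubular protein was purified from sheep brain by two assembly/disassembly cycles (37 °C/0 °C) in MES buffer (100 mM MES pH 6.6, 1 mM EGTA, 0.5 mM MgCl₂). Compound in DMSO was added to 10 µM tubulin with 10 µM DAPI and incubated 40 min at RT. GTP (1 mM) was then added, and assembly was followed by DAPI fluorescence at 37 °C.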

MOLT-4 = assay: Cytotoxicity against human MOLT4 cells assessed as cell growth at 10 uM after 48 hrs by SRB assay relative to untreated control; assay type: functional; conditions: MOLT-4, 48 h, read-out: Activity; method in brief: as §3
TK-10 = assay: Cytotoxicity against human TK10 cells assessed as cell growth at 10 uM after 48 hrs by SRB assay relative to untreated control; assay type: functional; conditions: TK-10, 48 h, read-out: Activity; method in brief: as §1
MCF7 = assay: Cytotoxicity against human MCF7 cells assessed as cell growth at 10 uM after 48 hrs by SRB assay relative to untreated control; assay type: functional; conditions: MCF7, 48 h, read-out: Activity; method in brief: as §2
SR = assay: Cytotoxicity against human SR cells assessed as cell growth at 10 uM after 48 hrs by SRB assay relative to untreated control; assay type: functional; conditions: read-out: Activity; method in brief: as §1
COLO 205 = assay: Cytotoxicity against human COLO205 cells assessed as cell growth at 10 uM after 48 hrs by SRB assay relative to untreated control; assay type: functional; conditions: COLO 205, 48 h, read-out: Activity; method in brief: as §2
ACHN = assay: Cytotoxicity against human ACHN cells assessed as cell growth at 10 uM after 48 hrs by SRB assay relative to untreated control; assay type: functional; conditions: read-out: Activity; method in brief: as §2
MDA-MB-468 = assay: Cytotoxicity against human MDA-MB-468 cells assessed as cell growth at 10 uM after 48 hrs by SRB assay relative to untreated control; assay type: functional; conditions: MDA-MB-468, 48 h, read-out: Activity; method in brief: as §3
HL-60(TB) = assay: Cytotoxicity against human HL-60(TB) cells assessed as cell growth at 10 uM after 48 hrs by SRB assay relative to untreated control; assay type: functional; conditions: HL-60, 48 h, read-out: Activity
Method in brief: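 NCI-60 human tumour cell line panel; a single 10 µM concentration was added to the cultures and incubated 48 h. Endpoint was sulforhodamine B protein-binding dye read spectrophotometrically, with growth reported as percent of untreated control cells.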

786-0 = assay: Cytotoxicity against human […] cells assessed as cell growth at 10 uM after 48 hrs by SRB assay relative to untreated control; assay type: functional; conditions: 786-0, 48 h, read-out: Activity; method in brief: as §2
SK-MEL-28 = assay: Cytotoxicity against human SK-MEL-28 cells assessed as cell growth at 10 uM after 48 hrs by SRB assay relative to untreated control; assay type: functional; conditions: SK-MEL-28, 48 h, read-out: Activity; method in brief: as §1
[1] = Cytotoxicity against human UACC257 cells assessed as cell growth at 10 uM after 48 hrs by SRB assay relative to untreated control; assay type: functional; conditions: UACC-257, 48 h, read-out: Activity; method in brief: as §1
SN12C = assay: Cytotoxicity against human SN12C cells assessed as cell growth at 10 uM after 48 hrs by SRB assay relative to untreated control; assay type: functional; conditions: read-out: Activity; method in brief: as §1
A549 = assay: Cytotoxicity against human A549 cells assessed as cell growth at 10 uM after 48 hrs by SRB assay relative to untreated control; assay type: functional; conditions: A549, 48 h, read-out: Activity; method in brief: as §2
[2] = Cytotoxicity against human UO31 cells assessed as cell growth at 10 uM after 48 hrs by SRB assay relative to untreated control; assay type: functional; conditions: UO-31, 48 h, read-out: Activity; method in brief: as §1
DU-145 = assay: Cytotoxicity against human DU145 cells assessed as cell growth at 10 uM after 48 hrs by SRB assay relative to untreated control; assay type: functional; conditions: DU-145, 48 h, read-out: Activity; method in brief: as §2
SNB-19 = assay: Cytotoxicity against human SNB19 cells assessed as cell growth at 10 uM after 48 hrs by SRB assay relative to untreated control; assay type: functional; conditions: SNB-19, 48 h, read-out: Activity; method in brief: as §1
HCT-15 = assay: Cytotoxicity against human HCT15 cells assessed as cell growth at 10 uM after 48 hrs by SRB assay relative to untreated control; assay type: functional; conditions: HCT-15, 48 h, read-out: Activity; method in brief: as §2

## C[C@@H]1NC(c2ccc(N(C)C)cc2)=Nc2nc3ccccn3c2C1=O
T47D
  growth at 10 µM: 80.7%
K562
  growth at 10 µM: 82.2%
SF-268
  growth at 10 µM: 103%
HCT-116
  growth at 10 µM: 101%
SK-MEL-2
  growth at 10 µM: 88.6%
OVCAR-3
  growth at 10 µM: 101%
HCC 2998
  growth at 10 µM: 103%
M14
  growth at 10 µM: 101%
A498
  growth at 10 µM: 88.8%
KM12
  growth at 10 µM: 96.3%
NCI-H460
  growth at 10 µM: 91.9%
Ovis aries
  inhibition: 55%
MOLT-4
  growth at 10 µM: 84.2%
TK-10
  growth at 10 µM: 86%
MCF7
  growth at 10 µM: 66%
SR
  growth at 10 µM: 86.6%
COLO 205
  growth at 10 µM: 94.2%
ACHN
  growth at 10 µM: 85.3%
MDA-MB-468
  growth at 10 µM: 72.3%
HL-60(TB)
  growth at 10 µM: 89.6%
786-0
  growth at 10 µM: 102%
SK-MEL-28
  growth at 10 µM: 113%
[1]
  growth at 10 µM: 97.6%
SN12C
  growth at 10 µM: 102%
A549
  growth at 10 µM: 103%
[2]
  growth at 10 µM: 53.7%
DU-145
  growth at 10 µM: 109%
SNB-19
  growth at 10 µM: 95.2%
HCT-15
  growth at 10 µM: 94.7%

## COc1ccc(C2=Nc3nc4ccccn4c3C(=O)[C@H](C)N2)cc1
T47D
  growth at 10 µM: 97%
K562
  growth at 10 µM: 86.8%
SF-268
  growth at 10 µM: 104%
HCT-116
  growth at 10 µM: 95.9%
SK-MEL-2
  growth at 10 µM: 83.4%
OVCAR-3
  growth at 10 µM: 98.3%
HCC 2998
  growth at 10 µM: 97.8%
M14
  growth at 10 µM: 95.4%
A498
  growth at 10 µM: 105%
KM12
  growth at 10 µM: 102%
NCI-H460
  growth at 10 µM: 105%
Ovis aries
  inhibition: 20%
MOLT-4
  growth at 10 µM: 84.4%
TK-10
  growth at 10 µM: 99.2%
MCF7
  growth at 10 µM: 72%
SR
  growth at 10 µM: 80.4%
COLO 205
  growth at 10 µM: 97.5%
ACHN
  growth at 10 µM: 83.8%
MDA-MB-468
  growth at 10 µM: 76.5%
HL-60(TB)
  growth at 10 µM: 90.6%
786-0
  growth at 10 µM: 98.5%
SK-MEL-28
  growth at 10 µM: 105%
[1]
  growth at 10 µM: 96.1%
SN12C
  growth at 10 µM: 97.7%
A549
  growth at 10 µM: 106%
[2]
  growth at 10 µM: 55.6%
DU-145
  growth at 10 µM: 113%
SNB-19
  growth at 10 µM: 99.1%
HCT-15
  growth at 10 µM: 85.2%

## Cc1ccc(C2=Nc3nc4ccccn4c3C(=O)[C@H](C)N2)cc1
T47D
  growth at 10 µM: 103%
K562
  growth at 10 µM: 47.1%
SF-268
  growth at 10 µM: 99.7%
HCT-116
  growth at 10 µM: 91.1%
SK-MEL-2
  growth at 10 µM: 69.5%
OVCAR-3
  growth at 10 µM: 90.4%
HCC 2998
  growth at 10 µM: 104%
M14
  growth at 10 µM: 87%
A498
  growth at 10 µM: 99.1%
KM12
  growth at 10 µM: 70.3%
NCI-H460
  growth at 10 µM: 94.5%
Ovis aries
  inhibition: 16%
MOLT-4
  growth at 10 µM: 75.9%
TK-10
  growth at 10 µM: 96%
MCF7
  growth at 10 µM: 71.2%
SR
  growth at 10 µM: 42.2%
COLO 205
  growth at 10 µM: 80.4%
ACHN
  growth at 10 µM: 81%
MDA-MB-468
  growth at 10 µM: 91.1%
HL-60(TB)
  growth at 10 µM: 87.5%
786-0
  growth at 10 µM: 98.4%
SK-MEL-28
  growth at 10 µM: 88.9%
[1]
  growth at 10 µM: 90.3%
SN12C
  growth at 10 µM: 93.9%
A549
  growth at 10 µM: 92.9%
[2]
  growth at 10 µM: 45.9%
DU-145
  growth at 10 µM: 112%
SNB-19
  growth at 10 µM: 95.5%
HCT-15
  growth at 10 µM: 71.9%

## C[C@@H]1NC(c2ccc(Br)cc2)=Nc2nc3ccccn3c2C1=O
T47D
  growth at 10 µM: 67.2%
K562
  growth at 10 µM: 24.3%
SF-268
  growth at 10 µM: 83.4%
HCT-116
  growth at 10 µM: 29.2%
SK-MEL-2
  growth at 10 µM: 47.4%
OVCAR-3
  growth at 10 µM: 17.3%
HCC 2998
  growth at 10 µM: 69%
M14
  growth at 10 µM: 31.8%
A498
  growth at 10 µM: 69.9%
KM12
  growth at 10 µM: 29.6%
NCI-H460
  growth at 10 µM: 32.5%
Ovis aries
  inhibition: 8%
MOLT-4
  growth at 10 µM: 57.5%
TK-10
  growth at 10 µM: 110%
MCF7
  growth at 10 µM: 20.9%
SR
  growth at 10 µM: 30%
COLO 205
  growth at 10 µM: 26.3%
ACHN
  growth at 10 µM: 69.2%
MDA-MB-468
  growth at 10 µM: -0.5%
786-0
  growth at 10 µM: 83.1%
SK-MEL-28
  growth at 10 µM: 66.2%
[1]
  growth at 10 µM: 70%
SN12C
  growth at 10 µM: 91.8%
A549
  growth at 10 µM: 54.7%
[2]
  growth at 10 µM: 62%
DU-145
  growth at 10 µM: 87.7%
SNB-19
  growth at 10 µM: 82.6%
HCT-15
  growth at 10 µM: 30.8%
